In ChEMBL document CHEMBL3297715, “Potent cytotoxic arylnaphthalene lignan lactones from Phyllanthus poilanei” (J Nat Prod, 2014) one finds Activity, IC50 and inhibition data, which are given here for ten compounds.

Active and inactive are the calls of the source. No cut-off for these calls is given here.

By IC50 is commonly meant the concentration needed to halve the response being measured. A high value points to weaker potency in that assay.

Data set [1] relates to HT-29. Put plainly: Induction of apoptosis in human HT-29 cells assessed as early apoptotic cells at 1 uM after 72 hrs by flow cytometry (reference value: 3.93%). The format is functional. A general note: In flow cytometry, cells or beads pass a laser one at a time.
The test system of data set [2] is HT-29. As to the kind of experiment: Induction of apoptosis in human HT-29 cells assessed as caspase-3 activation by measuring cleaved caspase-3 level at 1 to 10 uM after 24 hrs by western blot analysis. In kind it is functional, cell-based. A digest of the protocol: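 HT-29 cells exposed 24 h to a range of concentrations. Lysed in NP-40/HEPES pH 7.5/0.5 M NaCl buffer with protease and phosphatase inhibitors. Resolved on 4–15% SDS-PAGE and immunoblotted with rabbit monoclonal cleaved caspase-3 (Asp175) antibody. Representative of three independent experiments.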
In general terms: A western blot detects proteins with antibodies after separation by electrophoresis.

The subject of data set [3] is HT-29. Put plainly: Induction of apoptosis in human HT-29 cells assessed as early apoptotic cells at 5 uM after 72 hrs by flow cytometry (reference value: 3.93%). In kind it is functional.
Data set [4] deals with HT-29. As to the kind of experiment: Induction of apoptosis in human HT-29 cells assessed as late apoptotic cells at 1 uM after 72 hrs by flow cytometry (reference value: 8.60%). In kind it is functional.
Data set [5] has as its system HT-29. As to the kind of experiment: Induction of apoptosis in human HT-29 cells assessed as late apoptotic cells at 5 uM after 72 hrs by flow cytometry (reference value: 8.60%). In kind it is functional.
Data set [6] has as its system HT-29. As to the kind of experiment: Cytotoxicity against human HT-29 cells. In kind it is functional, cell-based. A digest of the protocol: (§1)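 Paired cancer (HT-29 colon) and normal (CCD-112CoN colon) human cell lines, same screening method for both. Paclitaxel and etoposide as positive controls. IC50 from nonlinear regression. Triplicate measurements, representative of two independent experiments.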

For data set [7], the target named is DNA topoisomerase 2-alpha (Homo sapiens) (UniProt P11388). Put plainly: Inhibition of topoisomerase 2-alpha (unknown origin)-mediated relaxation of supercoiled pBR322 DNA at 100 uM by ethidium bromide staining based agarose gel electrophoresis.
Chain of DNA topoisomerase 2-alpha (Homo sapiens) (P11388 whole entry): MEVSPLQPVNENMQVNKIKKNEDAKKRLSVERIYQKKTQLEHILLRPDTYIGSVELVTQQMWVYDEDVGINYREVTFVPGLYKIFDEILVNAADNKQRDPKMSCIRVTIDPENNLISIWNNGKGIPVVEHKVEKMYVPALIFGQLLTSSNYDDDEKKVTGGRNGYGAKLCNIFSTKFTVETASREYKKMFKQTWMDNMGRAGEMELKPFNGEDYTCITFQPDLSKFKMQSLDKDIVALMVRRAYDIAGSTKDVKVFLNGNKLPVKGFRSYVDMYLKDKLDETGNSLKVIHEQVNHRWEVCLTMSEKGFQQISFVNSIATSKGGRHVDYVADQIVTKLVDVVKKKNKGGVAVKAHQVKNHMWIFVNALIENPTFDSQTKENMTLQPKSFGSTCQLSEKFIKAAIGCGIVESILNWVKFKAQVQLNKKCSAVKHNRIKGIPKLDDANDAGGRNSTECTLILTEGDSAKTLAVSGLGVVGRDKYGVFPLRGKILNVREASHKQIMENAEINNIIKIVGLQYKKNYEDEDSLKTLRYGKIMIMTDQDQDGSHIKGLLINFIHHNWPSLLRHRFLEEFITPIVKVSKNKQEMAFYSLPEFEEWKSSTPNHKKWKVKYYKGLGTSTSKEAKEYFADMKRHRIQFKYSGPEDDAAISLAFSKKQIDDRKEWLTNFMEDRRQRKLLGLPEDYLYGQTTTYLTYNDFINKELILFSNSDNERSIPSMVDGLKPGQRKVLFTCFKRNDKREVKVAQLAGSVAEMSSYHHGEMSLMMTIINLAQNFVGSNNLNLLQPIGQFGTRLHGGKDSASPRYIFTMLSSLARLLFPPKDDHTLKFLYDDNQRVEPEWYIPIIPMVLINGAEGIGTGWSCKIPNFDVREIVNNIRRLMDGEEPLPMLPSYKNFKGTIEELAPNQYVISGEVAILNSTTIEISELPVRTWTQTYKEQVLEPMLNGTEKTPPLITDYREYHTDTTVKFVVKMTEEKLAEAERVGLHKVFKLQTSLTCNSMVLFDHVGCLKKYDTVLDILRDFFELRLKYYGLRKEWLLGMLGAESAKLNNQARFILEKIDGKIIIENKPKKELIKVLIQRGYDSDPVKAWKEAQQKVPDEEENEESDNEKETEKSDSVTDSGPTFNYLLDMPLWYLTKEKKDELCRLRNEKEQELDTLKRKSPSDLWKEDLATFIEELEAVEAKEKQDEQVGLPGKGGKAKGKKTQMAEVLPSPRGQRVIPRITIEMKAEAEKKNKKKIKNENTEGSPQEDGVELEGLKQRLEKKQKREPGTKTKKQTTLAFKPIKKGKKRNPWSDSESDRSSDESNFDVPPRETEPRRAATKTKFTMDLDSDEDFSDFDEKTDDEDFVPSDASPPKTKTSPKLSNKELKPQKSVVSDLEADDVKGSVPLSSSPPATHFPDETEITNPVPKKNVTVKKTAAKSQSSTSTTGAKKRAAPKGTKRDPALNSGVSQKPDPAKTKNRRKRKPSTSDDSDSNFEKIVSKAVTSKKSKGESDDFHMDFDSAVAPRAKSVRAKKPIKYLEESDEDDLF
A short description of data set [8]: Cytotoxicity against human CCD-112CoN cells. The format is cell-based. A digest of the protocol: as §1
The test system of a further data set is Mus musculus. Put plainly: Toxicity in immunodeficient NCr nu/nu mouse xenografted with human HT-29 cells at 5 to 20 mg/kg, ip qd for 4 days administered from day 3 to day 6 post-implantation. The format is organism-based. As to conditions: in vivo, 96 h. More on the design: dose 5-20 mg/kg, route intraperitoneal. A digest of the protocol:
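NCr nu/nu mice bearing hollow-fibre HT-29 implants. Dosed ip once daily for 4 days at 5.0–20.0 mg/kg in 13% DMSO/25% Cremophor/water. Body weight recorded daily and signs of toxicity observed until sacrifice on day 7.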

The subject of data set [9] is HT-29. As to the kind of experiment: Antitumor activity against human HT-29 cells xenografted in immunodeficient NCr nu/nu mouse assessed as inhibition of cell growth at 10 to 20 mg/kg, ip qd for 4 days administered from day 3 to day 6 post-implantation measured on day 7. The format is functional, organism-based. A digest of the protocol:
(§2)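 HT-29 human colon cancer cells in hollow fibres implanted in 8–9-week-old NCr nu/nu mice. Drug in DMSO/Cremophor, diluted with water to 13% DMSO and 25% Cremophor. Doses 5.0–20.0 mg/kg ip once daily for 4 days (days 3–6); vehicle control; paclitaxel 5 mg/kg. Fibres retrieved day 7. Modified MTT net growth (day 7 minus day 0) relative to vehicle; n=3 treated; Student's t test.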

Data set [10] relates to HT-29. Put plainly: Antitumor activity against human HT-29 cells xenografted in ip dosed immunodeficient NCr nu/nu mouse assessed as inhibition of cell growth administered qd for 4 days from day 3 to day 6 post-implantation measured on day 7. In kind it is functional, organism-based. A digest of the protocol: as §2
For data set [11], the system named is HT-29. Put plainly: Antitumor activity against human HT-29 cells xenografted in immunodeficient NCr nu/nu mouse assessed as inhibition of cell growth at 5 mg/kg, ip qd for 4 days administered from day 3 to day 6 post-implantation measured on day 7. The format is functional, organism-based. More on the design: dose 5 mg/kg. Put shortly:
as §2

For `COc1cc([C@@H]2c3cc4c(cc3[C@@H](O[C@@H]3O[C@@H]5CO[C@@H](C)O[C@H]5[C@H](O)[C@H]3O)[C@H]3COC(=O)[C@H]23)OCO4)cc(OC)c1O` [ETOPOSIDE], the Activity was 12.9% in the data set on HT-29 [1], 12.5% in the data set on HT-29 [3], 19.8% in the data set with HT-29 [4] and 25.3% with HT-29 [5]. For the same compound, the outcome in the data set on HT-29 [2] was inactive.

In the case of `COc1cc2c(OC)c3c(c(-c4ccc5c(c4)OCO5)c2cc1OC)C(=O)OC3` [JUSTICIDIN A], in the data set with HT-29 [6], the IC50 is > 10000 nM.

In the data set with HT-29 [6], `COc1cc2c(O[C@@H]3OC[C@H](OC(C)=O)[C@H](O)[C@H]3O)c3c(c(-c4ccc5c(c4)OCO5)c2cc1OC)C(=O)OC3` displayed a 50% inhibitory concentration (IC50) of 1800 nM. That is a single-digit micromolar value.

Consider `COc1cc2c(O[C@@H]3OC[C@H](OC(C)=O)[C@H](OC(C)=O)[C@H]3OC(C)=O)c3c(c(-c4ccc5c(c4)OCO5)c2cc1OC)C(=O)OC3`, for which the inhibition result in data set [7] was “inactive”. Besides, the concentration for half-maximal inhibition (IC50) in the data set on HT-29 [6] was 110 nM.

As for `COc1cc2c(O[C@@H]3O[C@H](CO)[C@@H](O)[C@H](O)[C@H]3O)c3c(c(-c4ccc5c(c4)OCO5)c2cc1OC)C(=O)OC3`, in the data set on HT-29 [6], the IC50 was > 10000 nM.

In the case of `COc1cc2c(O[C@@H]3OC[C@H](OC(C)=O)[C@H](OC(C)=O)[C@H]3O)c3c(c(-c4ccc5c(c4)OCO5)c2cc1OC)C(=O)OC3`, the half-inhibitory concentration (IC50) in data set [8] was > 100 µM; with HT-29 [6], 170 nM. Also, the Activity result in the data set with Mus musculus is “Non-toxic”; in the data set on HT-29 [1], 28.2%; in the data set on HT-29 [3], 30.3%; with HT-29 [4], 27.3%; with HT-29 [5], 38%. The inhibition entry (in data set [7]; in the data set on HT-29 [11]) was “inactive” each time. Further, in the data set with HT-29 [9], the inhibition result is “Active”. Also, the outcome in the data set with HT-29 [2] was Active. In the data set with HT-29 [10], the inhibition entry is “Dose-dependent effect”.

For `COc1cc2c(O[C@@H]3OC[C@H](O)[C@H](O)[C@H]3O)c3c(c(-c4ccc5c(c4)OCO5)c2cc1OC)C(=O)OC3` [ACUTISSIMALIGNAN A], the IC50 in [8] was > 100 µM; in the data set with HT-29 [6] it was 3200 nM. Moreover, the inhibition entry in data set [7] is “inactive”.

Turning to `COc1cc2c(O)c3c(c(-c4ccc5c(c4)OCO5)c2cc1OC)C(=O)OC3` [DIPHYLLIN], in the data set on HT-29 [6], half-maximal inhibition (IC50) was put at 7600 nM.

As for `CC(=O)O[C@H]1C(=O)[C@@]2(C)[C@H]([C@H](OC(=O)c3ccccc3)[C@]3(O)C[C@H](OC(=O)[C@H](O)[C@@H](NC(=O)c4ccccc4)c4ccccc4)C(C)=C1C3(C)C)[C@]1(OC(C)=O)CO[C@@H]1C[C@@H]2O` [PACLITAXEL], the IC50 in data set [8] was found to be 23 µM.

Compound `COc1cc2c(O[C@@H]3OC[C@H](O)[C@H](OC(C)=O)[C@H]3O)c3c(c(-c4ccc5c(c4)OCO5)c2cc1OC)C(=O)OC3` showed an IC50 in the data set with HT-29 [6] of 1800 nM.
